Calls of active or inactive are those of the source. The calls are words filed in the database; no cut-off is given here.
Assays:
[1] = biological target: Receptor-interacting serine/threonine-protein kinase 2 (Homo sapiens) (UniProt O43353); experiment: Inhibition of human RIPK2 assessed as remaining activity at 10 uM in presence of ATP by radiometric kinase assay relative to control
[2] = Cmax in BALB/C mouse plasma at 10 mg/kg, po by LC/MS-MS analysis; assay type: ADME, organism-based
In short: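 Female BALB/c mice received a single 10mg/kg bolus i.v. or p.o. Plasma (and spleen homogenate) extracted with methanol containing internal standards. Concentrations were measured by LC/MS-MS and PK parameters calculated with modelling software.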

[3] = biological target: Dual specificity mitogen-activated protein kinase kinase 1 (Homo sapiens) (UniProt Q02750); experiment: Inhibition of human MKK1 assessed as remaining activity at 10 uM in presence of ATP by radiometric kinase assay relative to control
[4] = biological target: Dual specificity mitogen-activated protein kinase kinase 2 (Homo sapiens) (UniProt P36507); experiment: Inhibition of human MKK2 assessed as remaining activity at 10 uM in presence of ATP by radiometric kinase assay relative to control
[5] = biological target: Mitogen-activated protein kinase 1 (Homo sapiens) (UniProt P28482); experiment: Inhibition of human ERK2 assessed as remaining activity at 10 uM in presence of ATP by radiometric kinase assay relative to control
[6] = biological target: Serine/threonine-protein kinase 33 (Homo sapiens) (UniProt Q9BYT3); experiment: Inhibition of human STK33 assessed as remaining activity at 10 uM in presence of ATP by radiometric kinase assay relative to control
[7] = biological target: NUAK family SNF1-like kinase 1 (Homo sapiens) (UniProt O60285); experiment: Inhibition of human NUAK1 assessed as remaining activity at 10 uM in presence of ATP by radiometric kinase assay relative to control
[8] = biological target: MAP kinase-activated protein kinase 5 (Homo sapiens) (UniProt Q8IW41); experiment: Inhibition of human PRAK assessed as remaining activity at 10 uM in presence of ATP by radiometric kinase assay relative to control
[9] = biological target: Calcium/calmodulin-dependent protein kinase kinase 2 (Homo sapiens) (UniProt Q96RR4); experiment: Inhibition of human CAMKKb assessed as remaining activity at 10 uM in presence of ATP by radiometric kinase assay relative to control
[10] = biological target: Serine/threonine-protein kinase PLK1 (Homo sapiens) (UniProt P53350); experiment: Inhibition of human PLK1 assessed as remaining activity at 10 uM in presence of ATP by radiometric kinase assay relative to control
[11] = biological target: Serine/threonine-protein kinase pim-2 (Homo sapiens) (UniProt Q9P1W9); experiment: Inhibition of human PIM2 assessed as remaining activity at 10 uM in presence of ATP by radiometric kinase assay relative to control
[12] = biological target: Serine/threonine-protein kinase pim-3 (Homo sapiens) (UniProt Q86V86); experiment: Inhibition of human PIM3 assessed as remaining activity at 10 uM in presence of ATP by radiometric kinase assay relative to control
[13] = biological target: Serine/threonine-protein kinase 26 (Homo sapiens) (UniProt Q9P289); experiment: Inhibition of human MST4 assessed as remaining activity at 10 uM in presence of ATP by radiometric kinase assay relative to control
[14] = biological target: Tyrosine-protein kinase BTK (Homo sapiens) (UniProt Q06187); experiment: Inhibition of human BTK assessed as remaining activity at 10 uM in presence of ATP by radiometric kinase assay relative to control
[15] = biological target: Tyrosine-protein kinase SYK (Homo sapiens) (UniProt P43405); experiment: Inhibition of human SYK assessed as remaining activity at 10 uM in presence of ATP by radiometric kinase assay relative to control
[16] = biological target: Ephrin type-B receptor 4 (Homo sapiens) (UniProt P54760); experiment: Inhibition of human EPH-B4 assessed as remaining activity at 10 uM in presence of ATP by radiometric kinase assay relative to control
[17] = biological target: Fibroblast growth factor receptor 1 (Homo sapiens) (UniProt P11362); experiment: Inhibition of human FGF-R1 assessed as remaining activity at 10 uM in presence of ATP by radiometric kinase assay relative to control
[18] = biological target: Receptor tyrosine-protein kinase erbB-4 (Homo sapiens) (UniProt Q15303); experiment: Inhibition of human HER4 assessed as remaining activity at 10 uM in presence of ATP by radiometric kinase assay relative to control
Homo sapiens = species: Homo sapiens; experiment: Inhibition of human VEG-FR assessed as remaining activity at 10 uM in presence of ATP by radiometric kinase assay relative to control
[19] = biological target: Interleukin-1 receptor-associated kinase 1 (Homo sapiens) (UniProt P51617); experiment: Inhibition of human IRAK1 assessed as remaining activity at 10 uM in presence of ATP by radiometric kinase assay relative to control
[20] = biological target: Proto-oncogene tyrosine-protein kinase Src (Homo sapiens) (UniProt P12931); experiment: Inhibition of human Src assessed as remaining activity at 10 uM in presence of ATP by radiometric kinase assay relative to control
[21] = biological target: MAP/microtubule affinity-regulating kinase 3 (Homo sapiens, UniProt P27448); experiment: Inhibition of human MARK3 at 10 uM in presence of ATP by radiometric kinase assay relative to control
HT-29 [22] = experiment: Induction of cell cycle arrest in etoposide induced human HT-29 cells assessed as increase in accumulation of cells at S phase at 1 to 5 uM incubated for 24 hrs by BrdU and PI staining based flow cytometry analysis; assay type: functional; settings: dose 1-5 µM
In short: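 HT29 cells exposed for 24h, stained with bromodeoxyuridine and propidium iodide, and cell-cycle distribution measured by flow cytometry.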

HT-29 [23] = experiment: Induction of apoptosis in human HT-29 cells assessed as phosphorylation of H2AX on S139 in presence of gemcitabine by Western blotting analysis; assay type: functional, cell-based
SW-620 = experiment: Induction of apoptosis in human SW620 cells assessed as increased in cleaved PARP in presence of gemcitabine by Western blotting analysis; assay type: functional, cell-based
[24] = AUC (0 to infinity) in BALB/C mouse spleen at 10 mg/kg, po by LC/MS-MS analysis; assay type: ADME, organism-based
[25] = Toxicity in CRTac:Ncr-Fox1 mouse xenografted with human Calu-6 cells assessed as body weight at 150 mg/kg, po administered for 3 days in presence of gemcitabine relative to control; assay type: organism-based; settings: in vivo, 72 h, time 3 day
Mus musculus [26] = experiment: In vivo inhibition of CHK1 in CRTac:Ncr-Fox1 athymic mouse xenografted with human Calu-6 cells assessed as inhibition of CHK1 phosphorylation on S296 at 150 mg/kg, po in presence of gemcitabine and carboplatin by Western blotting analysis; assay type: functional, organism-based
In short: (§1)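 Female CRTac:Ncr-Fox1(nu) athymic mice carried s.c. Calu6 xenografts. Tumors were taken 6h after the last inhibitor dose, lysed in CHAPS buffer, and immunoblotted with GAPDH as loading control.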

Mus musculus [27] = experiment: In vivo inhibition of CHK1 in CRTac:Ncr-Fox1 athymic mouse xenografted with human Calu-6 cells assessed as enhanced phosphorylation CHK1 at […] on 150 mg/kg, po in presence of gemcitabine and carboplatin by Western blotting analysis; assay type: functional, organism-based; in short: as §1

Chain of Proto-oncogene tyrosine-protein kinase Src (Homo sapiens) (P12931 2-536 limits assumed): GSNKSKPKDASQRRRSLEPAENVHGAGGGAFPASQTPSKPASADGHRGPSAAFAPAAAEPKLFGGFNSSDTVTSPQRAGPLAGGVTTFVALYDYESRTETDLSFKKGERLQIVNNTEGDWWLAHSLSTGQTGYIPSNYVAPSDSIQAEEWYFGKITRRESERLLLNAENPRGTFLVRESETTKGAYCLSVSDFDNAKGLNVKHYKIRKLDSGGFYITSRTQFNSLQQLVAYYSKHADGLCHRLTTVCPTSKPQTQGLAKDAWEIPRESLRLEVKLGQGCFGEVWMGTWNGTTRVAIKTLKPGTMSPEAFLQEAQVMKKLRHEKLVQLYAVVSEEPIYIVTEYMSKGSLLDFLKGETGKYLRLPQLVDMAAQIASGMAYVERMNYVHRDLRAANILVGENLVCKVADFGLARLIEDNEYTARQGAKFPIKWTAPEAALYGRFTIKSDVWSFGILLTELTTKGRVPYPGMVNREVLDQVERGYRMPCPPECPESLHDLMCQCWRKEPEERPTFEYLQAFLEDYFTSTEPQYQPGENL
Chain of MAP/microtubule affinity-regulating kinase 3 (P27448 whole entry, looked up): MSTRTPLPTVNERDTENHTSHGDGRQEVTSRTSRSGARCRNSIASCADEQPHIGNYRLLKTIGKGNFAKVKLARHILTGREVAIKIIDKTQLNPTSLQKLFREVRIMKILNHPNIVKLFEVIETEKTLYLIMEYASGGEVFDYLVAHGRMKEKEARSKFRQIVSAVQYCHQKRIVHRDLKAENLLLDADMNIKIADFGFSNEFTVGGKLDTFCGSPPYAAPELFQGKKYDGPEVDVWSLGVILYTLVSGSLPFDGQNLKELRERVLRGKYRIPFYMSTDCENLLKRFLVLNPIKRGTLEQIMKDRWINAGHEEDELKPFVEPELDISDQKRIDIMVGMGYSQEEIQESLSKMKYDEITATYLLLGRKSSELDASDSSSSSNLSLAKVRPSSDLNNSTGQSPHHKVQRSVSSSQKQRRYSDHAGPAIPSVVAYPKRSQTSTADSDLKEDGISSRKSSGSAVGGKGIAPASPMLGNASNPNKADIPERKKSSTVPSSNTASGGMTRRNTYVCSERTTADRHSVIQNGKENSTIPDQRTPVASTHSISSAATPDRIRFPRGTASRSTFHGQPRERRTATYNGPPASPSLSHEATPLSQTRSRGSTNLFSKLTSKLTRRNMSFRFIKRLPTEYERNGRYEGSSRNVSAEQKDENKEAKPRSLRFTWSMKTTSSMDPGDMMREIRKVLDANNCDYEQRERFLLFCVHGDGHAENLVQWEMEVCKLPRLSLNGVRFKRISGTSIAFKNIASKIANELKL
Chain of Serine/threonine-protein kinase pim-2 (Homo sapiens) (Q9P1W9 whole entry, looked up): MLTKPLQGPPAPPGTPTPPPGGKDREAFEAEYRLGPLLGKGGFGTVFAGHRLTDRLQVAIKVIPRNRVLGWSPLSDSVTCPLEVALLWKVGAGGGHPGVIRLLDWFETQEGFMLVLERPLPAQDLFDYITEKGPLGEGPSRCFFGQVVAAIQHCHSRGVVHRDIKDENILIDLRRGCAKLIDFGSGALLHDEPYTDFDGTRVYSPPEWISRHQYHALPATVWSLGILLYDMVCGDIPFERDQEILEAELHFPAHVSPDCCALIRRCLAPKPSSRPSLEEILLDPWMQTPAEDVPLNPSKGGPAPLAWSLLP
Chain of NUAK family SNF1-like kinase 1 (Homo sapiens) (O60285 whole entry): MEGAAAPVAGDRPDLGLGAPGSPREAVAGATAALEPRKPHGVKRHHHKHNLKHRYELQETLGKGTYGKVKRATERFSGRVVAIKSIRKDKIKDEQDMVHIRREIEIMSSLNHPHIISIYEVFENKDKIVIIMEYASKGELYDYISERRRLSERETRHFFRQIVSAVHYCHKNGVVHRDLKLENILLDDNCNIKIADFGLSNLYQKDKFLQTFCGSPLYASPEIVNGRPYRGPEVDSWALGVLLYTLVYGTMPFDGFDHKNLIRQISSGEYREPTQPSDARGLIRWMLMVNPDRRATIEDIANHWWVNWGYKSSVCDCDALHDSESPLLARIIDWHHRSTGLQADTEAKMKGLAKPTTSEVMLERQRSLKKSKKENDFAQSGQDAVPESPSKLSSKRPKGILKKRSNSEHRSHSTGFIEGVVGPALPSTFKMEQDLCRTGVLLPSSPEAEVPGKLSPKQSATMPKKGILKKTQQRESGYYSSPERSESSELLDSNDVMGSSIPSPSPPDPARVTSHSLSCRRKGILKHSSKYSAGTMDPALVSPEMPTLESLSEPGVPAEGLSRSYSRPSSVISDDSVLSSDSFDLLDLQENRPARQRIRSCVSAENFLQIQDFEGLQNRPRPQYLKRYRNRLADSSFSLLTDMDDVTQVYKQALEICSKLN
Chain of Dual specificity mitogen-activated protein kinase kinase 2 (Homo sapiens) (P36507 whole entry): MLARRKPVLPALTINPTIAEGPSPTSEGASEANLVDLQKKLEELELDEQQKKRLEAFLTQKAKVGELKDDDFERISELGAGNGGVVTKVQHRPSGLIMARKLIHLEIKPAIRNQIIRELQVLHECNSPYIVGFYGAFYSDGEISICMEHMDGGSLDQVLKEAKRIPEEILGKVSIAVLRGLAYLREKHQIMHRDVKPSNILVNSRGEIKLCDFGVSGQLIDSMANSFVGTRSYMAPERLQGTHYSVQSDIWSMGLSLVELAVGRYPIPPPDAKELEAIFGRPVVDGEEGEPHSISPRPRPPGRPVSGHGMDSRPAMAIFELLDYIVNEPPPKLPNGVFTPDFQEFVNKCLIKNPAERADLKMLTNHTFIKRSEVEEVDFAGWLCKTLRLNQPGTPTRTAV
Chain of Serine/threonine-protein kinase 26 (Homo sapiens) (Q9P289 2-416 limits assumed): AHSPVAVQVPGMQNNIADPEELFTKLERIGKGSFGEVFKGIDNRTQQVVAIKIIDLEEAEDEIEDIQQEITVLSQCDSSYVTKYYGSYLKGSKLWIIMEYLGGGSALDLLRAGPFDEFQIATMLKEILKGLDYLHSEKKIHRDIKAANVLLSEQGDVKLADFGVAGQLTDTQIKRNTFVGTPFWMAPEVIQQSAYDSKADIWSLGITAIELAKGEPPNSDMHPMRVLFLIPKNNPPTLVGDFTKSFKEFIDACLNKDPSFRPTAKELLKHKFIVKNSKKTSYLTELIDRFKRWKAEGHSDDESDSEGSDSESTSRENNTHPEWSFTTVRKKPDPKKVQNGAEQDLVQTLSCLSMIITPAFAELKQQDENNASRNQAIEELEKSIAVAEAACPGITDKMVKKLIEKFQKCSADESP
Chain of Receptor-interacting serine/threonine-protein kinase 2 (Homo sapiens) (O43353 whole entry): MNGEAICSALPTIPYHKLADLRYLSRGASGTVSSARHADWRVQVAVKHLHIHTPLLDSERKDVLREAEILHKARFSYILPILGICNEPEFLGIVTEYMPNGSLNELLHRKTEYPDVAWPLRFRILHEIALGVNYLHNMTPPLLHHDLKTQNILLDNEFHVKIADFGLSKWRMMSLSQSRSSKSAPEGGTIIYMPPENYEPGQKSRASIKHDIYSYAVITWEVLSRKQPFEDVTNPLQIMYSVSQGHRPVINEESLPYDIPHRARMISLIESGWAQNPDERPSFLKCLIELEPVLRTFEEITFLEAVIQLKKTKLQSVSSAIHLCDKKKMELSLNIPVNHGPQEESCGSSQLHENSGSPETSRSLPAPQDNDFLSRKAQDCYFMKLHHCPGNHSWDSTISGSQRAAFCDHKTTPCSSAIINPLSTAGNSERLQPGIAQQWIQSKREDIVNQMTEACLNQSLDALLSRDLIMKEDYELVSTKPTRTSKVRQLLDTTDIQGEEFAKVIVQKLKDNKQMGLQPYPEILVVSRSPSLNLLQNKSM
Chain of Ephrin type-B receptor 4 (Homo sapiens) (P54760 whole entry): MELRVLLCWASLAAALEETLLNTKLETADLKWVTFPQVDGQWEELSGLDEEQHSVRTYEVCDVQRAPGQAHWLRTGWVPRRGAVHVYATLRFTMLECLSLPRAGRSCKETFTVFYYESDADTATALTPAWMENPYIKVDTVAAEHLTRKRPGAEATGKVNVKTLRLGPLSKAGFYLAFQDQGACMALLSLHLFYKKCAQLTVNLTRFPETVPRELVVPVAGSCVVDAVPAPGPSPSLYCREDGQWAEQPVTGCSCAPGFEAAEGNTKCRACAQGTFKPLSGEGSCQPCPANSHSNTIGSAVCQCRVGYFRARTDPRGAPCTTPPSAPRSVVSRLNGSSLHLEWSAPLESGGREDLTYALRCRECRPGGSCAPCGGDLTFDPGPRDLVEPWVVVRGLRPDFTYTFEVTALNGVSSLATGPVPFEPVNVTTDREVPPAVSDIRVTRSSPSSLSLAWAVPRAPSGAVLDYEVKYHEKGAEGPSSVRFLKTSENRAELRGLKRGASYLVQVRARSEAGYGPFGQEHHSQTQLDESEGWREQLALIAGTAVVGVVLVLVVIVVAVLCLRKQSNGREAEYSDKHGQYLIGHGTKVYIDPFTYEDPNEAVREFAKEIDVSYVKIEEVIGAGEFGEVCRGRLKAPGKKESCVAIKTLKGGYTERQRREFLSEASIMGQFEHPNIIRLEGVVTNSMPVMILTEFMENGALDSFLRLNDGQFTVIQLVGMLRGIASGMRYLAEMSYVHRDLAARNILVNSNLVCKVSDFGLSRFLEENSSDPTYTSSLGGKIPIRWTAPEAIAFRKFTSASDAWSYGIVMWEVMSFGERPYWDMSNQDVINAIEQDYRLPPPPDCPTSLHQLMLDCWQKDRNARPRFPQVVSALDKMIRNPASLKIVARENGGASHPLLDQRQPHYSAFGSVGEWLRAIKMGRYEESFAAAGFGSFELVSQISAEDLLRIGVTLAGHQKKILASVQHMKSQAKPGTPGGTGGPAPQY

Activity [1]: 101% | Cmax [2]: 1620 nM | Activity [3]: 68% | Activity [4]: 61% | Activity [5]: 98% | Activity [6]: 39% | Activity [7]: 6% | Activity [8]: 71% | Activity [9]: 73% | Activity [10]: 103% | Activity [11]: 88% | Activity [12]: 36% | Activity [13]: 44% | Activity [14]: 72% | Activity [15]: 84% | Activity [16]: 81% | Activity [17]: 33% | Activity [18]: 110% | Activity (Homo sapiens): 13% | Activity [19]: 38% | Activity [20]: 93% | inhibition [21]: 87% | AUC(0-inf) [24]: 223 µM·h
Structure (SMILES): N#Cc1cnc(Nc2cc(NC[C@H]3CNCCO3)c(C(F)(F)F)cn2)cn1 [SRA-737]
Activity (HT-29 [22]): Active | Activity (HT-29 [23]): Active | Activity (SW-620): Active | Activity [25]: 98% | inhibition (Mus musculus [26]): Active | Activity (Mus musculus [27]): Active

Source: ChEMBL document CHEMBL5653622 (Oncotarget, 2016)
